Results of several laboratories.
Protocols differ between the studies behind these lines.
Cell line: K562

| SMILES | assay | conditions | IC50 |
| --- | --- | --- | --- |
| CC(C)C[C@H](NC(=O)[C@H](Cc1ccccc1)NC(=O)c1cnccn1)B(O)O | cell growth or viability, ATP luminescence |  | 5.6 nM |
| O=C1NCCc2[nH]c(-c3ccncc3)cc21 | cell growth or viability |  | > 10000 nM |
| CC(C)[C@H](N)C(=O)N1CCC[C@H]1B(O)O | cell growth or viability, ATP luminescence | 48 h | > 60000 nM |
| CC(=O)O[C@@H]1OC=C2[C@@H](OC(C)=O)C[C@H]3[C@]4(C)CC[C@H]5C(C)(C)CCC[C@]5(C)[C@H]4C[C@@H](O)[C@]3(C)[C@H]21 | NF-κB activity, inhibitor, luciferase | TNF-stimulated | 6000 nM |
| CCCON(Cc1ccc(C(=O)NO)cc1)C(=O)Nc1ccc(N(C)C)cc1 | cell growth or viability, ATP luminescence | 72 h | 7680 nM |
| C#CCSc1nc(Sc2nnnn2-c2ccccc2)c2nnn(Cc3ccc(OC)cc3)c2n1 | cell growth or viability, MTS | 6 days | 7240 nM |
| C[C@H](O)C(=O)CCCCCCC(=O)Nc1cccc(-c2cn(-c3ccccc3)nn2)c1 | cell growth or viability, thymidine uptake |  | 7120 nM |
| CCCCCC/C=C1\CC2C=CC=CC1C2C1CCCCC1=O (centres unmarked) | cell growth or viability, flow cytometry |  | 17 nM |
| CN1c2ccccc2C(=O)N2[C@H](C(=O)Nc3ccc(/C=C/C(=O)NO)cc3)Cc3c([nH]c4ccccc34)[C@@H]12 | cell growth or viability |  | 1000 nM |
| CC(C)(C)SCCCC1=CC2C=CC=CC1C2C1CCCCC1=O (centres unmarked) | cell growth or viability, flow cytometry |  | 28 nM |
| COc1ccc(/C=C\c2cc(OC)c(OC)c(OC)c2)cc1O | cell growth or viability |  | 5 nM |
| O=C1CCCCC1C1C2C=CC=CC1C(CCN1C(=O)c3ccccc3C1=O)=C2 (centres unmarked) | cell growth or viability, flow cytometry |  | 11 nM |
| CC(=O)O[C@H](C)C(=O)CCCCCCC(=O)Nc1ccccc1 | cell growth or viability, thymidine uptake |  | > 100000 nM |
| O=C1CCCCC1C1C2C=CC=CC1C(CCCCOC1CCCCO1)=C2 (centres unmarked) | cell growth or viability, flow cytometry |  | 27 nM |
| c1ccc(-c2n[nH]cc2-c2ccnc(-c3ccc(OCCn4ccnc4)cc3)c2)nc1 | cell growth or viability, XTT | 72 h | 20000 nM |
| CCOC(=O)CCC1=CC2C=CC=CC1C2C1CCCCC1=O (centres unmarked) | cell growth or viability, flow cytometry |  | 21 nM |
| CCCON(Cc1ccc(C(=O)NO)cc1)C(=O)Nc1ccccc1 | cell growth or viability, ATP luminescence | 72 h | 1770 nM |
